According to ChEMBL document CHEMBL1138555, “N-acylated and N,N'-diacylated imidazolidine-2-thione derivatives and N,N'-diacylated tetrahydropyrimidine-2(1H)-thione analogues: synthesis and antiproliferative activity” (Eur J Med Chem, 2009):
Activity calls are given as the source filed them. The calls are words filed in the database; no cut-off is given here.

Tested on: Human immunodeficiency virus 1
Assay: Antiviral activity against HIV1 in human MT4 cells assessed as prevention of virus-induced cytopathogenicity
Type: functional, organism-based
Method in brief: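 MT-4 cells, 1 × 10⁴ per well, with serial compound dilutions from a 100 mM DMSO stock. Infected with HIV-1 at 100 CCID50. Four-day incubation at 37 °C, then viable cells measured by MTT. Read-out is inhibition of virus-induced cytopathogenicity, assessed at non-cytotoxic concentrations.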

Structure (SMILES) | Activity
CC(=O)/C(=C/N1CCNC1=S)C(=O)c1ccccc1 | inactive
N#CC(C#N)=CN1CCNC1=S | inactive
O=C(C(=CN1CCNC1=S)C(=O)c1ccccc1)c1ccccc1 | inactive
